Measurements published in ChEMBL document CHEMBL1137359, “Potent and orally bioavailable 8-bicyclo[2.2.2]octylxanthines as adenosine A1 receptor antagonists” (J Med Chem, 2006).
Converted amounts (≈) assume the structure as drawn.

Assays:
[1] = target: T1, Adenosine receptor A3 (Homo sapiens) (UniProt P0DMS8); test: Displacement of [125I]ABA from human adenosine A3 receptor expressed in HEK cells relative to control; format: cell-based; design: concentration or dose not given beside the values; details: HEK293
T1 sequence (whole entry): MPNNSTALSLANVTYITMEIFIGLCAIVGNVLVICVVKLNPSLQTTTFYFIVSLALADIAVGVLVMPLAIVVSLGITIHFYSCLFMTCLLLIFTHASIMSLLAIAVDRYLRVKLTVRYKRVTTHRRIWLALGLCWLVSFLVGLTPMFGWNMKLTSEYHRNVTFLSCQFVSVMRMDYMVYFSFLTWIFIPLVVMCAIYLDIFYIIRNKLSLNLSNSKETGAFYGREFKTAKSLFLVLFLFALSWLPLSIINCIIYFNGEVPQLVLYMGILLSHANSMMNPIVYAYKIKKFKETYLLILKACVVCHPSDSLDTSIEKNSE
Summary of the method: (§1)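 Single-point screen at 1 µM antagonist, run in duplicate, on transfected-cell membranes: CHO-K1 (hA1), HEK (hA2A, hA2B, hA3). 2 h at room temperature in 50 mM HEPES pH 7.4, 1 mM EDTA, 5 mM MgCl2, 1 U/mL adenosine deaminase; 5% DMSO except hA3. Nonspecific binding with 50 µM XAC, or 10 µM BW-1433 for hA3. Result is % radioligand bound relative to control.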

[2] = target: Adenosine receptors; A1 & A2a (Homo sapiens) (UniProt P30542+P29274); test: Selectivity for human adenosine A1 receptor over human adenosine A2A receptor; format: protein assay
[3] = target: T2, Adenosine receptor A1 (Homo sapiens, UniProt P30542); test: Displacement of [125I]ABA from human adenosine A1 receptor expressed in CHOK1 cells; format: cell-based, CHO-K1
T2 sequence (P30542 whole entry): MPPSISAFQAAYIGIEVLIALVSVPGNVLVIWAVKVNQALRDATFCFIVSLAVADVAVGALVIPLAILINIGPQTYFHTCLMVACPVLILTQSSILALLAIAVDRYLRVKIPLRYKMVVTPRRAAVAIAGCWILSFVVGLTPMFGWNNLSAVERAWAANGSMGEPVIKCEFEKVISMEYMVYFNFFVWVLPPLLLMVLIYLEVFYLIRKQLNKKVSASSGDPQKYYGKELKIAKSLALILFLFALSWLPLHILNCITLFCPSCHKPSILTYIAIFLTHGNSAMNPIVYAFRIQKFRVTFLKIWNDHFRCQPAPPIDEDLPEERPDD
Summary of the method: (§2)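 Membranes from stably transfected CHO-K1 (hA1) or HEK (hA2A, hA2B, hA3) cells, 2 h at room temperature in 50 mM HEPES pH 7.4, 1 mM EDTA, 5 mM MgCl2, 1 U/mL adenosine deaminase. 5% DMSO final except hA3. Full curves 10^-11–10^-5 M, seven concentrations, four determinations each. Filtration, γ-counting, Ki derived.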

[4] = target: T3, Adenosine receptor A2a (Homo sapiens, UniProt P29274); test: Displacement of [125I]ZM-241385 from human adenosine A2A receptor expressed in HEK cells; format: cell-based, HEK293; summary of the method: as §2
[5] = target: T4, Adenosine receptor A2b (Homo sapiens) (UniProt P29275); test: Displacement of [125I]3-(4-aminobenzyl)-8-phenyloxyacetate-1-propyl-xanthine from human adenosine A2B receptor expressed in HEK cells relative to control; format: cell-based; design: concentration or dose not given beside the values; details: HEK293; summary of the method: as §1
T4 sequence (whole entry): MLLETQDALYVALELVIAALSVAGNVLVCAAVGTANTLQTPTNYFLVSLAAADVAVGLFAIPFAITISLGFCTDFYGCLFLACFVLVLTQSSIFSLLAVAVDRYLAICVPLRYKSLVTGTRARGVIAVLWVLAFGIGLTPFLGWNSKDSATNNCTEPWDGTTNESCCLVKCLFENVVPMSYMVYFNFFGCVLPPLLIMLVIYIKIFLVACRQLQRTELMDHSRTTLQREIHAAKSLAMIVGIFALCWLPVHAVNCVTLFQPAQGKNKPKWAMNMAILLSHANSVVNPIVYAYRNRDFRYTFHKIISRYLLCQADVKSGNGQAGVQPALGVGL

[6] = target: T3, Adenosine receptor A2a; test: Displacement of [125I]ZM-241385 from human adenosine A2A receptor expressed in HEK cells relative to control; format: cell-based; design: concentration or dose not given beside the values; details: HEK293; summary of the method: as §1
[7] = target: T5, Adenosine receptor A1 (Homo sapiens) (UniProt P30542); test: Displacement of [125I]ABA from human adenosine A1 receptor expressed in CHOK1 cells relative to control; format: cell-based; design: concentration or dose not given beside the values; details: CHO-K1; summary of the method: as §1
T5 sequence (whole entry): T2 sequence (P30542 whole entry)

[8] = target: T6, Adenosine receptor A2b (Homo sapiens, UniProt P29275); test: Displacement of [125I]3-(4-aminobenzyl)-8-phenyloxyacetate-1-propyl-xanthine from human adenosine A2B receptor expressed in HEK cells; format: cell-based, HEK293; summary of the method: as §2
T6 sequence (P29275 whole entry): T4 sequence (whole entry)

[9] = target: T7, Adenosine receptor A1 (Rattus norvegicus, UniProt P25099); test: Displacement of [3H]CPX from rat brain cortex adenosine A1 receptor
T7 sequence (P25099 whole entry): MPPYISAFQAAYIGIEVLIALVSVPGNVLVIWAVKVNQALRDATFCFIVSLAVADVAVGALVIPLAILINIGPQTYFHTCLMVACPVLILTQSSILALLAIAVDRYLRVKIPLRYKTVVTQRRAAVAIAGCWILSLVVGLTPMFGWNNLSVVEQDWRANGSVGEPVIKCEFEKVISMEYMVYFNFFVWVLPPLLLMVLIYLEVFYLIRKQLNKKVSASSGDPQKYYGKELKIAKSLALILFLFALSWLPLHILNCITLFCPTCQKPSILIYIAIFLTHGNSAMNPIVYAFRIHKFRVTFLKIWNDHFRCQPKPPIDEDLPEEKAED
Summary of the method: (§3)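 Crude membranes (10-20 µg protein) from rat brain cortex (A1, 2 nM 3H-CPX) or striatum (A2A, 0.5-1.2 nM 3H-ZM241385) incubated 90 min at room temperature in 50 mM Tris-HCl pH 7.4 with 2 U/mL adenosine deaminase. Stopped with ice-cold buffer, then vacuum filtration and scintillation counting. Ki from concentration-response displacement.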

[10] = target: Adenosine receptor A2a (Rattus norvegicus, UniProt P30543); test: Displacement of [3H]ZM-241385 from rat brain striatum adenosine A2A receptor; summary of the method: as §3
[11] = target: T8, Adenosine receptor A3 (Homo sapiens, UniProt P0DMS8); test: Displacement of [125I]ABA from human adenosine A3 receptor expressed in HEK cells; format: cell-based, HEK293
T8 sequence (P0DMS8 whole entry): T1 sequence (whole entry)
Summary of the method: as §2, with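 “hA3. Radioligands: 0.3 nM (hA1) or 0.6 nM (hA3) 125I-ABA, 0.7 nM 125I-ZM241385, 0.5 nM A2B ligand.” for “hA3.”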

[12] = Aqueous solubility of the compound; format: physicochemical; details: water
Summary of the method: (§4)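 Solubility of each compound measured in sterile water for injection, 0.9% saline, 5% dextrose in water, ethanol and octanol; values in mg/mL from duplicate determinations per solvent, individual values varying <5%.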

[13] = Solubility in ethanol; format: physicochemical; summary of the method: as §4
[14] = Solubility in 0.9% saline; format: physicochemical; summary of the method: as §4
[15] = Solubility in octanol; format: physicochemical; summary of the method: as §4
[16] = Solubility in 5% dextrose in water; format: physicochemical; summary of the method: as §4

T3 sequence (P29274 whole entry): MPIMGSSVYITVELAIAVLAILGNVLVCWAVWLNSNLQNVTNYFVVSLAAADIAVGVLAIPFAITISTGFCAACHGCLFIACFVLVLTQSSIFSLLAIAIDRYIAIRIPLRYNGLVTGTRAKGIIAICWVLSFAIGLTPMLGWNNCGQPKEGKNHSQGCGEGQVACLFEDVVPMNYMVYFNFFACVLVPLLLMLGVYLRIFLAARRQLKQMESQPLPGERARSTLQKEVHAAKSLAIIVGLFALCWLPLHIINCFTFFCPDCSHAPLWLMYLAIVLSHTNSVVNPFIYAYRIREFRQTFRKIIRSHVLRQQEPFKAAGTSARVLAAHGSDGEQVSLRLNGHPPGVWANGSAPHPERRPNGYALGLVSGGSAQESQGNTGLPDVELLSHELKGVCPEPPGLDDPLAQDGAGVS
Chain of Adenosine receptor A2a (Rattus norvegicus, UniProt P30543) (P30543 whole entry): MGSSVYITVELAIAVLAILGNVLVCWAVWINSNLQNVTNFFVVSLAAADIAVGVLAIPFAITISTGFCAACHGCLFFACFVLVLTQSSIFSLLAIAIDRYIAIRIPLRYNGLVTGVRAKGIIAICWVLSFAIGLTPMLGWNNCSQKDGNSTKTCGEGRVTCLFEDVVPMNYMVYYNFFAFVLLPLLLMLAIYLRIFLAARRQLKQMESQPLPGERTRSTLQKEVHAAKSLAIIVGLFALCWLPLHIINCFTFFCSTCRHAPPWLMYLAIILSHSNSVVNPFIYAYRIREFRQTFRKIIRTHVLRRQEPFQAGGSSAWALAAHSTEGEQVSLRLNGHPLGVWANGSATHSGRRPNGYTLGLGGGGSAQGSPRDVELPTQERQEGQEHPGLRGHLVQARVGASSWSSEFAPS
Chain of Adenosine receptors; A1 & A2a (Homo sapiens) (P29274 whole entry, looked up, one chain of several): as the sequence (P29274 whole entry) above

| Structure (SMILES) | Activity [1] [%] | Ratio Ki [2] | Ki [3] [nM] | Ki [4] [nM] | Activity [5] [%] | other results |
| --- | --- | --- | --- | --- | --- | --- |
| CCCn1c(=O)c2nc([C@]34CC[C@](C(=O)N5CCC(C(=O)O)CC5)(CC3)CC4)[nH]c2n(CCC)c1=O | 100 | 81 | 96 | 7820 | 41 |  |
| CCCn1c(=O)c2nc([C@]34CC[C@](CO)(CC3)CC4)[nH]c2n(CCC)c1=O | 73 | 26 | 16 | 414 | 27 |  |
| CCCn1c(=O)c2nc([C@]34CC[C@](C(=O)N(C)CC(=O)OC)(CC3)CC4)[nH]c2n(CCC)c1=O | 88 | > 89 | 112 | > 10000 |  | Ki [8]: 296 nM |
| CCCn1c(=O)c2nc([C@]34CC[C@](/C=C/C(=O)O)(CC3)CC4)[nH]c2n(CCC)c1=O | 100 | 333 | 9.6 | 3330 |  | Ki [8]: 100 nM |
| CCCn1c(=O)c2nc([C@]34CC[C@](CC(=O)O)(CC3)CC4)[nH]c2n(CCC)c1=O |  |  |  |  |  | Ki [9]: 22.5 nM; Ki [10]: 8960 nM |
| CCCn1c(=O)c2nc([C@H]3CC[C@H](C(=O)N4CCOCC4)CC3)[nH]c2n(CCC)c1=O | 88 |  |  |  | 48 | Activity [6]: 99%; Activity [7]: 60% |
| CCCn1c(=O)c2nc([C@]34CC[C@](C(=O)NCC(=O)O)(CC3)CC4)[nH]c2n(CCC)c1=O | 70 | 161 | 49 | 7880 | 53 |  |
| CCCn1c(=O)c2nc([C@]34CC[C@](C(=O)NCCN(C)C)(CC3)CC4)[nH]c2n(CCC)c1=O | 79 | 22 | 6 | 132 | 3 |  |
| CCCCC[C@]12CC[C@](c3nc4c(=O)n(CCC)c(=O)n(CCC)c4[nH]3)(CC1)CC2 | 100 |  |  |  | 100 | Activity [6]: 79%; Activity [7]: 25% |
| CCCn1c(=O)c2nc([C@]34CC[C@](C(=O)NCC(=O)OC)(CC3)CC4)[nH]c2n(CCC)c1=O |  | 85 | 8 | 681 |  | Ki [11]: 6700 nM; Ki [8]: 207 nM |
| CCCn1c(=O)c2[nH]c([C@]34CC[C@](C(=O)OC)(CC3)CC4)nc2n(CCC)c1=O |  |  | 9 | 912 |  |  |
| CCCn1c(=O)c2nc([C@]34CC[C@](C(=O)NCCC(=O)OC)(CC3)CC4)[nH]c2n(CCC)c1=O |  | 63 | 22 | 1400 |  | Ki [11]: > 10000 nM; Ki [8]: 505 nM |
| CCCn1c(=O)c2[nH]c([C@H]3CC4C[C@@H]3[C@H]3O[C@@H]43)nc2n(CCC)c1=O |  |  | 12 |  |  | solubility [12]: 460 µg/mL (≈ 1340 µM); solubility [13]: 85300 µg/mL (≈ 248000 µM); Ki [9]: 0.7 nM; Ki [11]: 4810 nM; solubility [14]: 430 µg/mL (≈ 1250 µM); solubility [15]: 4600 µg/mL (≈ 13400 µM); Ki [10]: 1250 nM; solubility [16]: 250 µg/mL (≈ 726 µM) |
| CCCn1c(=O)c2nc([C@]34CC[C@](C=O)(CC3)CC4)[nH]c2n(CCC)c1=O | 76 | 53 | 15 | 799 | 14 |  |
| CCCn1c(=O)c2nc([C@H]3CC[C@H](C(=O)N(CC)CC)CC3)[nH]c2n(CCC)c1=O | 100 |  |  |  | 39 | Activity [6]: 70%; Activity [7]: 46% |
| CCCn1c(=O)c2nc([C@H]3CC[C@H](C(=O)NCCN(C)C)CC3)[nH]c2n(CCC)c1=O | 91 | 14 | 12 | 168 | 16 |  |
| CCCn1c(=O)c2nc([C@]34CC[C@](C(=O)OC)(CC3)CC4)[nH]c2n(CCC)c1=O | 44 | 101 |  |  | 19 |  |

Second part, led by results:

| Activity [1] [%] | Ratio Ki [2] | Ki [3] [nM] | Ki [4] [nM] | Activity [5] [%] | Structure (SMILES) | other results |
| --- | --- | --- | --- | --- | --- | --- |
| 100 |  |  |  | 46 | CCCn1c(=O)c2nc([C@H]3CC[C@@H](NC(C)=O)CC3)[nH]c2n(CCC)c1=O | Activity [6]: 63%; Activity [7]: 60% |
| 95 | 16 | 171 | 2720 | 28 | CCCn1c(=O)c2nc([C@H]3CC[C@H](COCc4ccccc4)CC3)[nH]c2n(CCC)c1=O |  |
| 88 |  |  |  | 69 | CCCn1c(=O)c2nc([C@H]3CC[C@H](C(=O)O)CC3)[nH]c2n(CCC)c1=O | Activity [6]: 75%; Activity [7]: 31% |
| 77 | 8 |  |  | 18 | CCCn1c(=O)c2nc([C@H]3CC[C@H](CO)CC3)[nH]c2n(CCC)c1=O |  |
| 100 |  |  |  | 38 | CCCn1c(=O)c2nc([C@H]3CC[C@H](NC(C)=O)CC3)[nH]c2n(CCC)c1=O | Activity [6]: 92%; Activity [7]: 45% |
|  |  | 109 | 2960 |  | CCCn1c(=O)c2[nH]c([C@H]3CC[C@H](NC(=O)OCc4ccccc4)CC3)nc2n(CCC)c1=O |  |
| 100 |  |  |  | 30 | CCCn1c(=O)c2nc(C3CCC(NC(=O)OCc4ccccc4)CC3)[nH]c2n(CCC)c1=O (mixture of isomers) | Activity [6]: 69%; Activity [7]: 23% |
|  |  | 41 | 313 |  | CCCn1c(=O)c2[nH]c([C@H]3CC[C@H](CO)CC3)nc2n(CCC)c1=O |  |
| 93 | 49 | 46 | 2260 | 11 | CCCCNC(=O)[C@H]1CC[C@H](c2nc3c(=O)n(CCC)c(=O)n(CCC)c3[nH]2)CC1 |  |
| 86 | 27 |  |  | 24 | CCCn1c(=O)c2nc([C@H]3CC[C@H](NC(=O)OCc4ccccc4)CC3)[nH]c2n(CCC)c1=O |  |
